ChEMBL document CHEMBL1140584, “Novel potent organoselenium compounds as cytotoxic agents in prostate cancer cells” (Bioorg Med Chem Lett, 2007)

test system: PC-3; experiment: Cytotoxicity against human PC3 cells at 2 to 10 uM by MTT assay; assay type: functional, cell-based; conditions: not given
In short: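 PC-3 cells (ATCC, tumorigenic metastatic prostate cancer) grown in RPMI 1640 with Glutamax, 10% FBS and 1% penicillin–streptomycin. Seeded at 5·10³ cells/well in complete medium and incubated overnight at 37 °C, 5% CO₂ before compound addition. MTT formazan absorbance read at 570 nm. Percentage viable cells relative to untreated controls used to derive IC50.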

| Compound | IC50 |
| --- | --- |
| CC[Se]/C(=N\C(=O)c1ccccc1)NC(=O)c1ccccc1 | > 10 µM |
| CS/C(=N\C(=O)c1cccnc1Cl)NC(=O)c1cccnc1Cl | > 10 µM |
| C[Se]/C(=N\C(=O)c1ccc(Cl)nc1)NC(=O)c1ccc(Cl)nc1 | 9.14 µM |
| CC(C)[Se]/C(=N\C(=O)c1ccccc1)NC(=O)c1ccccc1 | > 10 µM |
| COc1cc(OC)cc(C(=O)/N=C(/NC(=O)c2cc(OC)cc(OC)c2)[Se]C)c1 | 6.5 µM |
| CS/C(=N\C(=O)c1ccccc1)NC(=O)c1ccccc1 | > 10 µM |
| CS/C(=N\C(=O)c1ccc(Cl)cc1)NC(=O)c1ccc(Cl)cc1 | > 10 µM |
| C[Se]/C(=N\C(=O)c1ccc(Cl)cc1)NC(=O)c1ccc(Cl)cc1 | 7.6 µM |
| C[Se]/C(=N\C(=O)c1ccc(C)cc1)NC(=O)c1ccc(C)cc1 | 1.85 µM |
| CC(C)[Se]/C(=N\C(=O)c1ccc(Cl)cc1)NC(=O)c1ccc(Cl)cc1 | > 10 µM |
| C[Se]/C(=N\C(=O)c1ccc([N+](=O)[O-])cc1)NC(=O)c1ccc([N+](=O)[O-])cc1 | > 10 µM |
| C[Se]/C(=N\C(=O)c1ccc(C#N)cc1)NC(=O)c1ccc(C#N)cc1 | > 10 µM |
| CS/C(=N\C(=O)c1ccc(C)cc1)NC(=O)c1ccc(C)cc1 | > 10 µM |
| C[Se]/C(=N\C(=O)c1ccc(C(F)(F)F)cc1)NC(=O)c1ccc(C(F)(F)F)cc1 | > 10 µM |
| C[Se]/C(=N\C(=O)c1ccc(C(C)(C)C)cc1)NC(=O)c1ccc(C(C)(C)C)cc1 | > 10 µM |
| C[Se]/C(=N\C(=O)c1ccccc1)NC(=O)c1ccccc1 | 2.5 µM |
| COc1cc(OC)cc(C(=O)/N=C(/NC(=O)c2cc(OC)cc(OC)c2)[Se]C(C)C)c1 | > 10 µM |
| C[Se](=O)O [METHYLSELENINIC ACID] | 8.38 µM |

test system: not listed separately; experiment: Toxicity against human RWPE1 cells at 2 to 10 uM by MTT assay; assay type: cell-based, RWPE-1; conditions: read-out: LD50 (the source's name)
In short: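 Non-tumorigenic human prostate RWPE-1 cells (ATCC) kept in keratinocyte-SFM supplemented with 1% FBS and 1% penicillin–streptomycin. MTT read-out as formazan absorbance at 570 nm. Viability expressed as percentage of untreated control cells and used to derive IC50.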

| Compound | CC50 |
| --- | --- |
| C[Se]/C(=N\C(=O)c1ccc(Cl)nc1)NC(=O)c1ccc(Cl)nc1 | > 10 µM |
| C[Se]/C(=N\C(=O)c1ccc(C)cc1)NC(=O)c1ccc(C)cc1 | > 10 µM |
| C[Se]/C(=N\C(=O)c1ccccc1)NC(=O)c1ccccc1 | 4.1 µM |
